Laboratory results published in ChEMBL document CHEMBL5705892, “MK-2206, an allosteric Akt inhibitor, enhances antitumor efficacy by standard chemotherapeutic agents or molecular targeted drugs in vitro and in vivo” (Mol Cancer Ther, 2010).
Active and inactive are the calls of the source. The rule behind the calls is not given here.

How the values were obtained:
NCI-H292 [1] = test: Induction of apoptosis in human NCI-H292 cells assessed as increase in caspase-3/7 activity up to 3 umol/L measured after 48 hrs by caspase-glo 3/7 assay; format: functional, cell-based; conditions: dose <= 3.0 µmol/L
Method in brief: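 Caspase-3/7 activity was measured by Caspase-Glo 3/7 and expressed as fold over DMSO vehicle control. The experiment was done twice.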

A2780 = test: Cell cycle arrest in human A2780 cells assessed as increase in accumulation of cells at sub-G1 phase at 0.12 to 3 umol/L measured after 72 hrs in presence of carboplatin by propidium iodide staining based flow cytometry relative to control; format: functional; conditions: dose 0.12-3 µmol/L, at 0.12 to 3 µM
NCI-H460 [2] = test: Antitumor activity against human NCI-H460 cells xenografted in CD1 nude mouse assessed as reduction in tumor volume at 120 mg/kg, po administered 3 times per week for 2 weeks in presence of carboplatin by caliper method; format: functional, organism-based
Method in brief: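 NCI-H460 cells were injected s.c. in Matrigel/PBS into CD1-nude mice (female in the carboplatin study). Mice were randomized at 0.2 cm³, n = 5. Carboplatin was given at 50 mg/kg or gemcitabine at 100 mg/kg, i.v. in saline, on days 0 and 7. MK-2206 (30% Captisol) was given at 120 mg/kg po on days 0, 2, 4, 7, 9, 11. Tumors measured by caliper twice weekly.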

SK-BR-3 [3] = test: Synergistic antiproliferative activity against human SK-BR-3 cells assessed as combination index at ED90 measured after 72 hrs in presence of lapatinib by celltiter-glo assay; format: functional
NCI-H441 = test: Induction of apoptosis in human NCI-H441 cells assessed as fold induction of capsase-3/7 activity measured after 24 to 48 hrs in presence of carboplatin by caspase-glo 3/7 assay; format: functional; conditions: time 24-48 hrs
SK-OV-3 [4] = test: Antitumor activity against human SK-OV-3 cells xenografted in po dosed CB17/icr SCID mouse assessed as tumor growth inhibition administered 3 times per week for 2 weeks starting 2 hrs post lapatinib treatment and measured twice a week during compound dosing by caliper method; format: functional, organism-based; conditions: dose 60-120 mg/kg
Method in brief: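 SK-OV-3 cells were implanted s.c. into female C.B-17/ICR-scid mice, which were randomized at 0.13 cm³, n = 5. Lapatinib (water) was given at 100 mg/kg po on days 0–4 and 7–11. MK-2206 (30% Captisol) was given at 60 or 120 mg/kg po on days 0, 2, 4, 7, 9, 11. Tumor volume by calipers twice weekly.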

[5] = target: RAC-alpha serine/threonine-protein kinase (Homo sapiens) (UniProt P31749); test: Inhibition of AKT in human HCC827 cells assessed as reduction in AKT phosphorylation at S473 residue at 5 umol/L measured after 5 hrs by Western blot analysis; format: cell-based; conditions: dose 5.0 µmol/L
RAC-alpha serine/threonine-protein kinase (Homo sapiens), sequence (P31749 whole entry): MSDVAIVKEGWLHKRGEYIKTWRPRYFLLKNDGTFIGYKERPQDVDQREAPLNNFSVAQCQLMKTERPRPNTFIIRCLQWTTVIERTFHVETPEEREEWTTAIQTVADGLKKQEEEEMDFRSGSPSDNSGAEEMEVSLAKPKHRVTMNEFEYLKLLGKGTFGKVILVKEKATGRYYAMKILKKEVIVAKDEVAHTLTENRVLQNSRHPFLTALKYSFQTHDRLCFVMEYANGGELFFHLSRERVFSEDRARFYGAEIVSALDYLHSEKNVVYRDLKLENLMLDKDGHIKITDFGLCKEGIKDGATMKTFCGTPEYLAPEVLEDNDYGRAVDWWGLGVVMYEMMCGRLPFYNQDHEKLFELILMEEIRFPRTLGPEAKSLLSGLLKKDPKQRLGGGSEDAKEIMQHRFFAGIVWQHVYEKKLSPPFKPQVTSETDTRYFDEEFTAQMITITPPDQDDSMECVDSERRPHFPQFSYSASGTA

NCI-H23 = test: Synergistic antiproliferative activity against human NCI-H23 cells assessed as combination index at ED75 measured after 72 hrs in presence of erlotinib by celltiter-glo assay; format: functional
NCI-H292 [6] = test: Antiproliferative activity against human NCI-H292 cells assessed as reduction in cell proliferation measured after 72 hrs by celltiter-glo assay; format: functional, cell-based; conditions: NCI-H292, 72 h
Method in brief: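 Cells in RPMI 1640 with 10% heat-inactivated FBS at 37°C and 5% CO₂ were seeded at 2 to 3 × 10³ per well. […] Growth was read as cellular ATP by CellTiter-Glo.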

NCI-H460 [7] = test: Synergistic antiproliferative activity against human NCI-H460 cells assessed as combination index at ED75 measured after 72 hrs in presence of erlotinib by celltiter-glo assay; format: functional
NCI-H358 = test: Synergistic antiproliferative activity against human NCI-H358 cells assessed as combination index at ED90 measured after 72 hrs in presence of erlotinib by celltiter-glo assay; format: functional
NCI-H460 [8] = test: Synergistic antiproliferative activity against human NCI-H460 cells assessed as combination index at ED90 measured after 72 hrs in presence of camptothecin by celltiter-glo assay; format: functional
SK-OV-3 [9] = test: Synergistic antiproliferative activity against human SK-OV-3 cells assessed as combination index at ED90 measured after 72 hrs in presence of lapatinib by celltiter-glo assay; format: functional
NCI-N87 [10] = test: Synergistic antiproliferative activity against human NCI-N87 cells assessed as combination index at ED50 measured after 96 hrs in presence of lapatinib by celltiter-glo assay; format: functional
[11] = Toxicity in human NCI-H292 cells xenografted CD-1 mouse assessed as death at 120 mg/kg, po administered 3 times per week for 2 weeks starting 2 hrs post-erlotinib treatment and measured during compound dosing; format: organism-based; conditions: in vivo, 336 h
Method in brief: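 NCI-H292 cells in 50% Matrigel/PBS injected s.c. into flank of female CD1-nude mice; dosing began after 2 wk at mean tumour 0.2 cm³, n = 5/group. […] Body weight and signs monitored; treatment ended day 16.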

[12] = target: RAC-alpha serine/threonine-protein kinase (Homo sapiens) (UniProt P31749); test: Inhibition of AKT in human HCC827 cells assessed as reduction in PRAS40 phosphorylation at T246 residue at 5 umol/L measured after 5 hrs by Western blot analysis; format: cell-based; conditions: dose 5.0 µmol/L
NCI-H1993 = test: Synergistic antiproliferative activity against human NCI-H1993 cells assessed as combination index at ED25 to ED90 measured after 72 hrs in presence of carboplatin by celltiter-glo assay; format: functional
MCF7 = test: Synergistic antiproliferative activity against human MCF7 cells assessed as combination index at ED90 measured after 72 hrs in presence of docetaxel by celltiter-glo assay; format: functional
Method in brief: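 Cells grown in RPMI 1640 with 10% heat-inactivated FBS at 37°C, 5% CO₂. Seeded at 2 to 3 × 10³ per well; drugs added 24 h later. […] Viability read as cellular ATP by CellTiter-Glo. CI calculated by Chou–Talalay from median-effect plots at ED50, ED75 and ED90.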

ZR-75-1 = test: Synergistic antiproliferative activity against human ZR-75-1 cells assessed as combination index at ED90 measured after 72 hrs in presence of docetaxel by celltiter-glo assay; format: functional
NCI-H460 [13] = test: Synergistic antiproliferative activity against human NCI-H460 cells assessed as combination index at ED50 measured after 72 hrs in presence of carboplatin by celltiter-glo assay; format: functional
NCI-N87 [14] = test: Synergistic antiproliferative activity against human NCI-N87 cells assessed as combination index at ED90 treated 24 hrs prior to lapatinib and measured after 72 hrs by celltiter-glo assay; format: functional; conditions: time 96 hrs
SK-BR-3 [15] = test: Synergistic antiproliferative activity against human SK-BR-3 cells assessed as combination index at ED75 treated 24 hrs prior to lapatinib and measured after 72 hrs by celltiter-glo assay; format: functional; conditions: time 96 hrs
SK-BR-3 [16] = test: Synergistic antiproliferative activity against human SK-BR-3 cells assessed as combination index at ED75 measured after 72 hrs in presence of lapatinib by celltiter-glo assay; format: functional
[17] = target: RAC-alpha serine/threonine-protein kinase (Homo sapiens) (UniProt P31749); test: Inhibition of AKT in human A-431 cells assessed as reduction in PRAS40 phosphorylation at T246 residue at 5 umol/L measured after 5 hrs in presence of erlotinib by Western blot analysis; format: cell-based; conditions: dose 5.0 µmol/L
Method in brief: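 Cells were lysed in Tris-HCl pH 7.5, 150 mM NaCl, 1% Triton X-100 with protease and phosphatase inhibitors. Lysates were run on SDS-PAGE, transferred to nitrocellulose and probed with phospho-specific antibodies.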

With `Cl.NC1(c2ccc(-c3nc4ccn5c(=O)[nH]nc5c4cc3-c3ccccc3)cc2)CCC1` as the compound, how does the Activity (NCI-H292 [1]) read?
The Activity was “inactive”.

And the Activity (A2780)?
Its Activity is over 40%.

And the Activity (NCI-H460 [2])?
The Activity was “Active”.

And the CI90 (SK-BR-3 [3])?
Its CI90 is 0.09.

What about the “fold change (FC)” value (NCI-H441) of the same compound?
Its value is 2.3.

And the TGI (SK-OV-3 [4])?
The TGI was “Dose-Dependent Effect”.

What about the inhibition [5] of the same compound?
Its inhibition is “Active”.

What about the CI75 (NCI-H23) of the same compound?
The CI75 was 0.46.

What about the IC50 (NCI-H292 [6]) of the same compound?
The IC50 was 5.2 µM.

What about the CI75 (NCI-H460 [7]) of the same compound?
The CI75 was 0.23.

And the CI90 (NCI-H358)?
The CI90 was 0.08.

What about the CI90 (NCI-H460 [8]) of the same compound?
Its CI90 is 0.63.

What about the CI90 (SK-OV-3 [9]) of the same compound?
The CI90 was 0.25.

What about the CI50 (NCI-N87 [10]) of the same compound?
Its CI50 is 0.18.

And the Activity [11]?
Its Activity is “Non-Toxic”.

What about the inhibition [12] of the same compound?
The inhibition was “Active”.

And the CI (NCI-H1993)?
The CI was 0.44.

And the CI90 (MCF7)?
The CI90 was 0.3.

What about the CI90 (ZR-75-1) of the same compound?
The CI90 was 0.4.

And the CI50 (NCI-H460 [13])?
The CI50 was 0.35.

And the CI90 (NCI-N87 [14])?
Its CI90 is 0.18.

What about the CI75 (SK-BR-3 [15]) of the same compound?
The CI75 was 0.18.

And the CI75 (SK-BR-3 [16])?
Its CI75 is 0.19.

What about the inhibition [17] of the same compound?
Its inhibition is “Active”.
